Laboratory results reported in ChEMBL document CHEMBL1955791, “Studies on gambogic acid (IV): Exploring structure-activity relationship with IκB kinase-beta (IKKβ)” (Eur J Med Chem, 2012).
Activity calls are given as the source filed them. The rule behind the calls is not given here.

Tests used:
A549 [1] = assay: Antiproliferative activity against human A549 cells after 24 hrs by MTT assay; type: functional, cell-based; settings: A549, 24 h
In short: (§1)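 Test agents diluted in culture medium, 24 h exposure. Viability read colorimetrically by MTT; vitality index (%) = A_treatment/A_control × 100; IC50 reported.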

U-251 [2] = assay: Antiproliferative activity against human U251 cells after 24 hrs by MTT assay; type: functional, cell-based; settings: U-251, 24 h; in short: as §1
[3] = biological target: T1, Inhibitor of nuclear factor kappa-B kinase subunit beta (Homo sapiens, UniProt O14920); assay: Inhibition of IKK-beta using TMB substrate after 15 mins by spectrophotometer analysis
T1 sequence (O14920 whole entry): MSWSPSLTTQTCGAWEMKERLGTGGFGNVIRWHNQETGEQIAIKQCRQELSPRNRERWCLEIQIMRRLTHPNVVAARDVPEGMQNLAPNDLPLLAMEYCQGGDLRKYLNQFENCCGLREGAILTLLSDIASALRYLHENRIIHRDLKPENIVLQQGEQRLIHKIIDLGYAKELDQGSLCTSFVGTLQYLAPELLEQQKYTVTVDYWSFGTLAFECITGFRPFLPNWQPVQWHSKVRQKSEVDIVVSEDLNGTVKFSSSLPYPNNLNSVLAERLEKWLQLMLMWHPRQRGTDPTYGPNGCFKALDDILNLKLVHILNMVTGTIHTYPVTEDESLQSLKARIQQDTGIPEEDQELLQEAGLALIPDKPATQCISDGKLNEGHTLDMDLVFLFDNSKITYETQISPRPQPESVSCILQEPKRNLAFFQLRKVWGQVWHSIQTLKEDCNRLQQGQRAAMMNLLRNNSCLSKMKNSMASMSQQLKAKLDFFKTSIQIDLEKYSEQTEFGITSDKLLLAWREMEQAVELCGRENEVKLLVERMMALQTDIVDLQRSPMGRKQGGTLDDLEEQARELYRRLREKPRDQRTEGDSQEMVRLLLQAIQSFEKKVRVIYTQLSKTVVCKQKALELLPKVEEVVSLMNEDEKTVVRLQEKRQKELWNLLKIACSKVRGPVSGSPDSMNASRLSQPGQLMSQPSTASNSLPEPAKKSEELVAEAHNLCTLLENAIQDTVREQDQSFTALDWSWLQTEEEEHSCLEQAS
In short: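 Kit-supplied IKKβ (50 ng in 4× reaction cocktail) preincubated with test sample 5 min at room temperature. 2× ATP/biotinylated substrate peptide cocktail added, 30 min at room temperature, stopped with 50 mM EDTA pH 8. Product captured on streptavidin plate, probed with anti-phospho-IκBα (Ser32) then HRP anti-rabbit IgG. TMB developed 15 min, read at 450 nm.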

U-251 [4] = assay: Induction of apoptosis in human U251 cells assessed as morphological changes at 8 uM after 24 hrs by inverted light microscopic analysis; type: functional, cell-based
In short: (§2)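 U251 cells in DMEM with 10% fetal calf serum under 5% CO2, exposed to compound for 24 h. Cell shape (rounding, shrinkage) inspected and photographed under an inverted light microscope at 200×, compared against untreated cells.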

A549 [5] = assay: Inhibition of NF-kappaB activation in human A549 cells assessed as inhibition of TNFalpha/IFNgamma/IL-1beta-induced NF-kappaB nuclear translocation at 5 uM treated 2 hrs before TNFalpha/IFNgamma/IL-1beta stimulation measured after 30 mins; type: cell-based
In short: (§3)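 A549 cells plated at 9000 per well, serum-starved 18 h, then given compound at graded concentrations for 2 h at 37 °C. Stimulated 30 min at 37 °C with TNFα 50 ng/mL, IFN-γ 100 U/mL and IL-1β 100 U/mL. Fixed, permeabilised and immunostained for NF-κB. High-content imaging read-out was the nuclear/cytoplasmic NF-κB fluorescence ratio, taken as the translocation inhibition rate.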

[6] = biological target: T2, NF-kappa-B inhibitor alpha (Homo sapiens) (UniProt P25963); assay: Inhibition of TNF-alpha-induced IkappaBalpha degradation in human A549 cells at 4 to 8 uM treated 4 hrs before TNFalpha stimulation measured after 30 mins by Western blotting; type: cell-based
T2 sequence (whole entry): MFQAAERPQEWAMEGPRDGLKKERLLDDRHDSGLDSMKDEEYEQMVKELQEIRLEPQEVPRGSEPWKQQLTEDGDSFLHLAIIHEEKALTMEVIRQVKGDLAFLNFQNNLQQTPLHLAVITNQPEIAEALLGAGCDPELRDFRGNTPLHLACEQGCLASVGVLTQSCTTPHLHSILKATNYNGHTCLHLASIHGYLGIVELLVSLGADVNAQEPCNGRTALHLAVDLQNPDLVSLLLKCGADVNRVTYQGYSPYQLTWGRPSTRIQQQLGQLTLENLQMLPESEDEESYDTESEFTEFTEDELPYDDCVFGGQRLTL
In short: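 A549 cells incubated 4 h with 4 or 8 μM compound, then exposed to TNF 0.1 ng/mL for various times. Cytoplasmic IκBα was followed by western blot.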

A549 [7] = assay: Inhibition of NF-kappaB activation in human A549 cells assessed as inhibition of TNFalpha-induced p65 nuclear translocation treated 4 hrs before TNFalpha stimulation measured after 30 mins by Western blotting; type: cell-based
In short: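 A549 cells either untreated or pretreated with compound for 4 h at 37 °C, then given TNFα 50 ng/mL for 30 min. Cytoplasmic and nuclear extracts were western-blotted for p65, with β-actin (cytoplasm) and histone (nucleus) as loading controls.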

A549 [8] = assay: Inhibition of NF-kappaB activation in human A549 cells assessed as inhibition of TNFalpha/IFNgamma/IL-1beta-induced NF-kappaB nuclear translocation treated 2 hrs before TNFalpha/IFNgamma/IL-1beta stimulation measured after 30 mins; type: cell-based; in short: as §3
[9] = biological target: T2, NF-kappa-B inhibitor alpha (Homo sapiens); assay: Inhibition of TNF-alpha-induced IkappaBalpha phosphorylation in human A549 cells at 4 to 8 uM treated 4 hrs before TNFalpha stimulation measured after 30 mins by Western blotting; type: cell-based
U-251 [10] = assay: Induction of apoptosis in human U251 cells assessed as increase in late apoptotic and necrotic cells at 4 to 16 uM after 24 hrs using Annexin V/propidium iodide staining by flow cytometry; type: functional
In short: (§4)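 U251 cells (DMEM, 10% fetal calf serum, 5% CO2) treated 24 h, washed with PBS and resuspended in binding buffer (pH 7.5, 10 mM HEPES, 2.5 mM CaCl2, 140 mM NaCl). Stained with Annexin V-FITC then PI for 10 min in the dark at room temperature, then analysed by flow cytometry. Lower-right quadrant counted as early/median apoptotic; upper-right as late apoptotic/necrotic.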

U-251 [11] = assay: Induction of apoptosis in human U251 cells assessed as morphological changes at 4 to 64 uM after 24 hrs by inverted light microscopic analysis; type: functional, cell-based; in short: as §2
U-251 [12] = assay: Induction of apoptosis in human U251 cells assessed as increase in early and median apoptotic cells at 4 to 16 uM after 24 hrs using Annexin V/propidium iodide staining by flow cytometry; type: functional; in short: as §4
U-251 [13] = assay: Induction of apoptosis in human U251 cells assessed as appearance of nuclear condensation and apoptotic bodies at 4 to 64 uM after 24 hrs by DAPI staining; type: functional, cell-based
In short: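 Treated U251 cells stained with DAPI and examined by fluorescence microscopy at 400× for bright condensed nuclei and apoptotic bodies.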

Row | Compound | IC50 (A549 [1]) [µM] | IC50 (U-251 [2]) [µM] | IC50 [3] [µM] | further results
1 | CC(C)=CCc1c(O)cc(O)c2c(=O)c3ccccc3oc12 | 34.9 | 46.8 | 13.1 | 
2 | CC(C)=CCc1c(O)cc2c(c1O)C(=O)C1=C[C@@H]3C[C@H]4C(C)(C)O[C@@](CC=C(C)C)(C3=O)[C@@]14O2 | 14.4 | 22.4 | 10.8 | 
3 | CC(C)=CC[C@@]12OC(C)(C)[C@@H]3C[C@@H](C=C4C(=O)c5c(O)cccc5O[C@]431)C2=O | 0.7 | 9.05 | 8.17 | 
4 | CC(C)=CC[C@@]12OC(C)(C)[C@@H]3C[C@@H](C=C4C(=O)c5ccccc5O[C@]431)C2=O | 1.93 | 18.7 | 24.2 | 
5 | CC(C)=CCc1c(O)cc(O)c2c1O[C@]13C(=C[C@@H]4C[C@H]1C(C)(C)O[C@@]3(CC=C(C)C)C4=O)C2=O | 3.58 | 8.57 | 6.6 | 
6 | CC(C)=CC[C@@]12OC(C)(C)[C@@H]3C[C@@H](C=C4C(=O)C=C(c5ccccc5)O[C@]431)C2=O | 27.5 | 40.2 | 41.7 | 
7 | CC(C)=CCC[C@]1(C)C=Cc2c(O)c3c(c(CC=C(C)C)c2O1)O[C@]12C(=C[C@@H]4C[C@H]1C(C)(C)O[C@@]2(C/C=C(/C)C(=O)O)C4=O)C3=O [GAMBOGIC ACID] | 1.1 | 2.56 | 3.07 | Activity (U-251 [4]): Active; inhibition (A549 [5]): 50.2%; inhibition [6]: Active; inhibition (A549 [7]): Dose-dependent effect; inhibition (A549 [8]): Dose-dependent effect; inhibition [9]: Active
8 | CC(C)=CC[C@@]12OC(C)(C)[C@@H]3C[C@@H](C=C4C(=O)c5c(O)cc(O)cc5O[C@]431)C2=O | 2.67 | 7.32 | 3.52 | Activity (U-251 [10]): 34.24%; Activity (U-251 [11]): Active; Activity (U-251 [12]): 58.21%; Activity (U-251 [13]): Active
9 | CC(C)=CC[C@@]12OC(C)(C)[C@@H]3C[C@@H](C=C4C(=O)CC(C)O[C@]431)C2=O (stereo partly drawn) | 60.3 | 82.4 | 40.3 | 
10 | CC(C)=CCc1cc(C2=CC(=O)C3=C[C@@H]4C[C@H]5C(C)(C)O[C@@](CC=C(C)C)(C4=O)[C@@]35O2)ccc1O | 15.5 | 18.7 | 25.3 | 
11 | O=c1cc(-c2ccccc2)oc2c(O)c(O)ccc12 [7,8-DIHYDROXYFLAVONE] | 37.2 | 50.1 | 9.82 | 
